This is an account of results in ChEMBL document CHEMBL4219104, “Bicyclo((aryl)methyl)benzamides as inhibitors of GlyT1” (Bioorg Med Chem Lett, 2018).

Converted amounts (≈) assume the structure as drawn.

Data set [1] can be described thus: Octanol-water partition coefficient, log D of the compound at pH 7.4. The format is physicochemical. A digest of the protocol:
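logD determined empirically as ratio of compound partitioned between octanol and water at pH 7.4.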

Data set [2] is described as follows: Equilibrium solubility of the compound in phosphate buffer at pH 7.4 by UV-HPLC analysis. In kind it is physicochemical. The method in brief:
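Equilibrium solubility determined at pH 7.4.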

Data set [3] can be described thus: Cmax in Sprague-Dawley rat at 9 umol/kg, po. The following applies: in vivo. Details: dose 9 umol/kg, route oral. The format is ADME, organism-based.
The nature of data set [4]: Ratio of drug level in brain to plasma in Sprague-Dawley rat at 3 umol/kg, iv. In kind it is ADME. As to conditions: read-out: BPR.
Data set [5] is described as follows: Ratio of drug level in brain to plasma in sc dosed CD-1 mouse. The following applies: read-out: BPR. In kind it is ADME, organism-based. The method in brief: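 CD-1 mice dosed subcutaneously; brain and plasma levels compared as brain-to-plasma ratio.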
Data set [6] in a line: Volume of distribution at steady state in Sprague-Dawley rat at 3 umol/kg, iv. The format is ADME, organism-based. As to conditions: in vivo, read-out: Vdss.
Data set [7] is described as follows: Tmax in Sprague-Dawley rat at 9 umol/kg, po. The following applies: in vivo. The format is ADME, organism-based.
Data set [8] is described as follows: Oral bioavailability in Sprague-Dawley rat at 9 umol/kg. The following applies: in vivo. In kind it is ADME, organism-based.

As a reminder, the logD is the decadic logarithm of the distribution of all forms, ionised or not, between an organic phase and buffer at a given pH. Higher therefore signals higher lipophilicity. In the case of `CN1CC2CCC1(C(NC(=O)c1cccc(C(F)(F)F)c1Cl)c1ccco1)CC2` (racemic), the logD in data set [1] was determined as 2.
Same read-out and setting: for `CN1CC2CCC1(C(NC(=O)c1cccc(C(F)(F)F)c1Cl)c1cccnc1)CC2` (racemic) the value was 2.3; for `CN1CC2CCC1(C(NC(=O)c1cccc(C(F)(F)F)c1Cl)c1cccc(Br)c1)CC2` (racemic), 3.3.
One may read the solubility (thermodynamic) as solubility found after equilibrating the solid with the medium. Compound `CN1CC2CCC1([C@@H](NC(=O)c1cccc(C(F)(F)F)c1Cl)c1ccccc1)CC2` had a thermodynamic solubility in data set [2] of more than 500 µM. Further, in data set [1], the logD came out at 2.7.
Taken in the same sequence, the figures for `CN1CC2CCC1([C@H](NC(=O)c1cccc(C(F)(F)F)c1Cl)c1ccccc1)CC2` were more than 482 µM and 2.7.
Regarding `CSc1ncccc1C(=O)N[C@H](c1ccccc1)C12CCC(CC1)CN2C`, the solubility (thermodynamic) in data set [2] is more than 500 µM. This compound had a logD in data set [1] of 1.3.
In turn, `Cc1ccccc1C(NC(=O)c1cccc(C(F)(F)F)c1Cl)C12CCC(CC1)CN2C` (racemic) came in with a logD in data set [1] of 3.
Same read-out and setting: for `CN1CC2CCC1(C(NC(=O)c1cccc(C(F)(F)F)c1Cl)c1ccccn1)CC2` (racemic) the value was 1.6; for `COc1ccc(C(NC(=O)c2cccc(C(F)(F)F)c2Cl)C23CCC(CC2)CN3C)cc1` (racemic), 2.7; for `Cc1cccc(C)c1C(=O)NC(c1ccccc1)C12CCC(CC1)N2C1CC1` (stereo not given), 1.1.
As for `CN1CC2CCC1([C@H](NC(=O)c1cccc(Cl)c1Cl)c1ccccc1)CC2`, in data set [2], the thermodynamic solubility turned out to be 493 µM (≈ 199 µg/mL). The compound also gave a logD in data set [1] of 2.2.
Taken in the same sequence, the figures for `CN1CC2CCC1([C@H](NC(=O)c1c(N)cccc1Cl)c1ccccc1)CC2` were 462 µM (≈ 177 µg/mL) and 1.3.
In data set [2], `COc1cncc(Cl)c1C(=O)N[C@H](c1ccccc1)C12CCC(CC1)CN2C` returned a thermodynamic solubility of more than 500 µM. In addition, in data set [1], the logD amounted to 1.
In general, Cmax refers to the peak of the concentration-time curve. By Tmax is commonly meant the time at which the peak concentration occurs. In data set [2], `Cc1cccc(C)c1C(=O)N[C@H](c1ccccc1)C12CCC(CC1)CN2C` registered a thermodynamic solubility of 414 µM (≈ 150 µg/mL). The compound also registered a logD in data set [1] of 1.9. The compound further yielded a Cmax in data set [3] of 2.45 µM. Moreover, the Kp in data set [4] worked out at 0.2; in data set [5], 0.4. In addition, the Vd in data set [6] is 1.8 L/kg. Moreover, in data set [7], the Tmax is 1 h. In addition, in data set [8], the bioavailability amounted to 105%.
Take `CN1CC2CCC1([C@H](NC(=O)c1c(Cl)cccc1Cl)c1ccccc1)CC2`: the solubility (thermodynamic) in data set [2] is more than 500 µM. The same compound had a logD in data set [1] of 1.9.
With `Cc1ccnc(C)c1C(=O)N[C@H](c1ccccc1)C12CCC(CC1)CN2C`, the thermodynamic solubility in data set [2] is 373 µM (≈ 136 µg/mL). The compound also returned a logD in data set [1] of 0.8.
Taken in the same sequence, the figures for `CN1CC2CCC1([C@H](NC(=O)c1c(Cl)ccnc1Cl)c1ccccc1)CC2` were more than 500 µM and 1.1.
In turn, `CCN1CC2CC1(C(NC(=O)c1c(C)cccc1C)c1ccccc1)C2` (stereo not given) had a logD in data set [1] of 1.1.
The compound `Cc1cccc(C)c1C(=O)NC(c1ccccc1)C12CC(CN1)C2` (stereo not given) displayed a logD in data set [1] of 0.8.
Same read-out and setting: for `Cc1cccc(C)c1C(=O)NC(c1ccccc1)C12CC(CN1C)C2` (stereo not given) the value was 1.1.
For `CN1CC2CCC1([C@H](NC(=O)c1c(Cl)cncc1Cl)c1ccccc1)CC2`, the thermodynamic solubility in data set [2] is 481 µM (≈ 194 µg/mL). This compound also came in with a logD in data set [1] of 1.4.
In turn, `Cc1cccc(C)c1C(=O)NC(c1ccccc1)C12CCC(CC1)N2C(C)C` (stereo not given) had a logD in data set [1] of 1.9.
Same read-out and setting: for `Cc1cccc(C)c1C(=O)NC(c1ccc(S(=O)(=O)CC2CC2)cc1)C12CCC(CC1)CN2C` (stereo not given) the value was 2.
For the compound `CN1CCCC[C@H]1[C@@H](NC(=O)c1cccc(C(F)(F)F)c1Cl)c1ccccc1`, in data set [2], the thermodynamic solubility was 124 µM (≈ 50.9 µg/mL). In addition, the log distribution coefficient (logD) in data set [1] is 2.9.
In turn, `CCN1C2CCC1(C(NC(=O)c1c(C)cccc1C)c1ccccc1)CC2` (stereo not given) displayed a pH-dependent lipophilicity (logD) in data set [1] of 2.1.
For `Cc1cccc(C)c1C(=O)NC(c1ccncc1)C12CCC(CC1)CN2C` (stereo not given), in data set [1], the logD was 1.4.
For the compound `Cc1cccc(C)c1C(=O)NC(c1ccccc1)C12CCC(CC1)N2` (stereo not given), the logD in data set [1] was 1.4.
On to `Cc1cccc(C)c1C(=O)NC(c1ccccc1)C12CCC(CC1)CN2` (stereo not given), for which the logD in data set [1] turned out to be 1.3.
`CN1CC2CCC1([C@H](NC(=O)c1ccnc(C(F)(F)F)c1F)c1ccccc1)CC2` came in with a solubility (thermodynamic) in data set [2] of more than 500 µM. The logD in data set [1] was found to be 2.4.
For the compound `Cc1cccc(C)c1C(=O)NC(c1cccc(-c2cnn(C)c2)c1)C12CCC(CC1)CN2C` (stereo not given), in data set [1], the logD was found to be 2.1.
`Cc1ccc(C(NC(=O)c2c(C)cccc2C)C23CCC(CC2)CN3C)o1` (stereo not given): the logD in data set [1] was found to be 1.5.
On the same count and under the same terms, for `Cc1cccc(C)c1C(=O)NC(c1ccncc1)C12CCC(CC1)N2` (stereo not given) the value was 0.9; for `Cc1cccc(C(NC(=O)c2cccc(C(F)(F)F)c2Cl)C23CCC(CC2)CN3C)c1` (racemic), 3; for `CN1CC2CCC1(C(NC(=O)c1cccc(C(F)(F)F)c1Cl)c1ccncc1)CC2` (racemic), 2.4.
In turn, `CN1CC2CCC1([C@H](NC(=O)c1ccncc1Br)c1ccccc1)CC2` displayed a thermodynamic solubility in data set [2] of more than 500 µM.
`Cc1cccc(C)c1C(=O)NC(c1ccccc1)C12CCC(CC1)N2C` (stereo not given) came in with a logD in data set [1] of 1.9.
Turning to `COc1cccc(OC)c1C(=O)N[C@H](c1ccccc1)C12CCC(CC1)CN2C`, in data set [2], the thermodynamic solubility worked out at 495 µM (≈ 195 µg/mL). Also, the logD in data set [1] came out at 0.7.
As to `CN1CC2CCC1([C@H](NC(=O)c1ccnc(Cl)c1Cl)c1ccccc1)CC2`, the solubility (thermodynamic) in data set [2] was found to be 498 µM (≈ 201 µg/mL). Moreover, in data set [1], the logD amounted to 2.2.
For the compound `CN1CC2CCC1(C(NC(=O)c1cccc(C(F)(F)F)c1Cl)c1ccccc1)CC2` (racemic), in data set [1], the logD was determined as 2.7.
